In ChEMBL document CHEMBL1138356, “Design and synthesis of human immunodeficiency virus entry inhibitors: sulfonamide as an isostere for the alpha-ketoamide group” (J Med Chem, 2007):

How the values were obtained:
[1] = Cytotoxicity against human U87 cells expressing CD4 and CXCR4; type: cell-based, U-87MG ATCC
[2] = tested on: Human immunodeficiency virus 1; experiment: Antiviral activity against HIV1 pseudovirus in U87 cells expressing CD4 and CCR5 after 72 hrs by M33 pseudotyped assay; type: functional, organism-based, U-87MG ATCC; conditions: Human immunodeficiency virus 1, U-87 MG
Outline: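 M33 pseudotyped viral attachment assay giving IC50 values. Specificity for HIV was judged by counter-screening against AMLV-pseudotyped virus at concentrations above 100× the M33 IC50.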

Row | Compound | CC50 [1] [µM] | IC50 [2] [µM]
1 | COc1cccc2[nH]cc(S(=O)(=O)N3CCN(C(=O)c4ccccc4)C[C@H]3C)c12 | > 40 | 4.2
2 | C[C@@H]1CN(C(=O)c2ccccc2)CCN1S(=O)(=O)c1c[nH]c2c(-n3ccnn3)ccc(F)c12 | > 40 | 0.15
3 | C[C@@H]1CN(C(=O)c2ccccc2)CCN1S(=O)(=O)c1c[nH]c2c(-n3cc(CO)nn3)nccc12 | > 40 | 0.25
4 | COC(=O)[C@@H]1CN(C(=O)c2ccccc2)CCN1S(=O)(=O)c1c[nH]c2ncccc12 | > 40 | > 20
5 | C[C@@H]1CN(S(=O)(=O)c2c[nH]c3ncccc23)CCN1C(=O)c1ccccc1 | > 40 | 13
6 | C[C@@H]1CN(C(=O)c2ccccc2)CCN1S(=O)(=O)c1c[nH]c2ccccc12 | > 40 | 0.43
7 | C[C@@H]1CN(C(=O)c2ccccc2)CCN1S(=O)(=O)c1c[nH]c2c(C#N)cc(F)cc12 | > 40 | 10
8 | C[C@@H]1CN(C(=O)c2ccccc2)CCN1S(=O)(=O)c1c[nH]c2c(-n3nccn3)ccc(F)c12 | > 40 | 0.2
9 | C[C@@H]1CN(C(=O)c2ccccc2)CCN1S(=O)(=O)c1c[nH]c2c(-n3cncn3)ccc(F)c12 | > 40 | 0.5
10 | C[C@@H]1CN(C(=O)c2ccccc2)CCN1S(=O)(=O)c1c[nH]c2c(-n3ccnc3)nccc12 | > 40 | 0.08
11 | C[C@H]1CN(S(=O)(=O)c2c[nH]c3ncccc23)CCN1C(=O)c1ccccc1 | > 40 | > 20
12 | C[C@@H]1CN(C(=O)c2ccccc2)CCN1S(=O)(=O)c1c[nH]c2c(-n3nccn3)ncc(F)c12 | > 40 | 0.62
13 | C[C@@H]1CN(C(=O)c2ccccc2)CCN1S(=O)(=O)c1c[nH]c2c(-n3ccnc3)ncc(F)c12 | > 40 | 0.036
14 | CC[C@@H]1CN(C(=O)c2ccccc2)CCN1S(=O)(=O)c1c[nH]c2ncccc12 | > 40 | 16
15 | C[C@@H]1CN(C(=O)c2ccccc2)CCN1S(=O)(=O)c1c[nH]c2c(-n3ccnn3)ncc(F)c12 | > 40 | 0.007
16 | C[C@H]1CN(C(=O)c2ccccc2)CCN1S(=O)(=O)c1c[nH]c2ncccc12 | > 40 | > 20
17 | CC1(C)CN(C(=O)c2ccccc2)CCN1S(=O)(=O)c1c[nH]c2ncccc12 | > 40 | > 20
18 | C[C@@H]1CN(C(=O)c2ccccc2)CCN1S(=O)(=O)c1c[nH]c2c(-n3ccnn3)nccc12 | > 40 | 0.027
19 | C[C@@H]1CN(C(=O)c2ccccc2)CCN1S(=O)(=O)c1c[nH]c2cccc(F)c12 | > 40 | 0.2
20 | C[C@@H]1CN(C(=O)c2ccccc2)CCN1S(=O)(=O)c1c[nH]c2c(F)ccc(F)c12 | > 40 | 0.37
21 | NC(=O)[C@@H]1CN(C(=O)c2ccccc2)CCN1S(=O)(=O)c1c[nH]c2ncccc12 | > 40 | > 20
22 | NC(=O)[C@H]1CN(C(=O)c2ccccc2)CCN1S(=O)(=O)c1c[nH]c2ncccc12 | > 40 | > 20
23 | C[C@@H]1CN(C(=O)c2ccccc2)CCN1S(=O)(=O)c1c[nH]c2c(F)c(F)c(F)c(F)c12 | > 40 | 4.7
24 | C[C@@H]1CN(C(=O)c2ccccc2)CCN1S(=O)(=O)c1c[nH]c2c(-n3cncn3)nccc12 | > 40 | 0.15
25 | C[C@@H]1CN(C(=O)c2ccccc2)CCN1S(=O)(=O)c1c[nH]c2ccc(F)cc12 | > 40 | 3.6
26 | O=C(C(=O)N1CCN(C(=O)c2ccccc2)CC1)c1c[nH]c2ncccc12 | > 40 | 0.52
27 | C[C@@H]1CN(C(=O)c2ccccc2)CCN1S(=O)(=O)c1c[nH]c2ccc(C#N)cc12 | > 40 | > 20
28 | C[C@@H]1CN(C(=O)c2ccccc2)CCN1S(=O)(=O)c1c[nH]c2c(-n3cc(CF)nn3)nccc12 | > 40 | 0.24
29 | COc1cc2c(S(=O)(=O)N3CCN(C(=O)c4ccccc4)C[C@H]3C)c[nH]c2cn1 | > 40 | 9.2
